Assay results taken from paper PMC6759879 (Journal of the American Heart Association: Cardiovascular …, 2019).

Assays:
[1] = tested on: Cx43 CT; assay: EDC cross‐linking of kinase reaction mixtures, Cx43 CT; format: binding; details: peptide at 5, 10 and 25 μmol/L, streptavidin labeling
How it was run: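 Kinase mixture as in the PKCε assay, but in 20 mmol/L MOPS pH 7.2 with 30 μg/mL Cx43 CT substrate and varied peptide, 15 min at 37°C. EDC added to 20 mmol/L final and left 1 h at room temperature. Stopped with LDS buffer and boiled 5 min. Run on 18% gels, then Coomassie-stained (bands excised for MS/MS) or blotted for biotin with HRP‑NeutrAvidin.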

[2] = tested on: PKCε phosphorylation of Cx43‐CT substrate at Ser368; assay: PKCε Cx43 CT S368 phosphorylation assay; format: biochemical; details: Western blot pS368/total Cx43; biotin-tagged peptides
How it was run: (§1)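 PKCε (400 ng/mL, prediluted in HEPES/CHAPS/DTT buffer) is used with wild-type or KK/QQ Cx43‑CT (aa 255–382) substrate at 14 μg/mL, plus peptide. Incubated 12 min at 37°C, quenched in LDS, blotted for pS368, stripped, reprobed for total Cx43. % phosphorylation normalized to PKC+ no-peptide control.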

[3] = target: Cx43 CT (amino acids 255–382) (Rattus norvegicus, UniProt P08050); assay: Surface plasmon resonance, immobilized biotin-peptides, Cx43 CT analyte; format: binding
How it was run: (§2)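 Biotin-peptides are immobilized at equal RU on a streptavidin chip in HEPES/EDTA/NaCl/Tween‑20, pH 7.4. Analyte is Cx43 CT (wild type or KK/QQ) with GST removed by PreScission protease, injected at several concentrations in random order in 10 mmol/L HEPES, 100 mmol/L NaCl pH 7.4 at 30 μL/min. Regeneration: 50 mmol/L NaOH/1 mol/L NaCl. Biotin-reversed-sequence reference subtracted; mean of 3 runs.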

[4] = tested on: Cx43 CT‐KK/QQ; assay: Surface plasmon resonance, immobilized biotin-peptides, Cx43 CT‐KK/QQ analyte; format: binding; details: analyte 0.5 to 15 μmol/L, reverse control peptide subtracted, mean of 3 runs
How it was run: as §2

[5] = tested on: Cx43 CT KK/QQ mutant substrate; assay: PKCε phosphorylation assay with Cx43 CT KK/QQ mutant substrate; format: biochemical; details: biotin‐αCT1 20 μmol/L
How it was run: as §1

[6] = tested on: ZO‐1 PDZ2; assay: Protein thermal shift assay, ZO‐1 PDZ2; format: binding; details: 500 μg/mL GST‐PDZ2, 25 to 100 μmol/L peptide, PBS pH 7.4, SYPRO Orange, N=6
How it was run: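 Recombinant GST–PDZ2 (500 μg/mL) is mixed with 25–100 μmol/L peptide in PBS pH 7.4 with SYPRO Orange at 8× final. Melt runs from 25°C to 95°C in 0.05 °C/s steps on a real-time PCR instrument, ROX channel, no quencher. Tm is compared against unliganded protein. Six independent runs.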

[7] = tested on: ZO‐1 PDZ2 domain; assay: EDC zero-length cross‐linking to GST ZO‐1 PDZ domains; format: binding; details: biotin‐tagged peptide at 5, 25 and 50 μmol/L, NeutrAvidin labeling
How it was run: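 Direct coupling uses purified GST–ZO‑1 PDZ fusion protein from IPTG-induced BL21 at 50 μg/mL with biotinylated peptide in PBS pH 7.5. They react 1 h at room temperature before EDC is added. The mixture is boiled in LDS buffer, run on 18% SDS‑PAGE and blotted for GST or with NeutrAvidin‑HRP by chemiluminescence.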

Sequence of Cx43 CT (amino acids 255–382) (P08050 255-382): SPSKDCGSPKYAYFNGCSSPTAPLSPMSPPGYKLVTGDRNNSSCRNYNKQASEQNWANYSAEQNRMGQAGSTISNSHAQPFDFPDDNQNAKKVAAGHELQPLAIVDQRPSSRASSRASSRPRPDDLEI

| Cx43 CT KK/QQ mutant binding to immobilized biotin-peptide (SPR response) [4] | Sequence | Cx43 S368 phosphorylation versus PKCε+plus control (in words) [2] | further results |
| --- | --- | --- | --- |
| minimal interaction | RQPKIWFPNRRKPWKK RPRPAALEI [Peptide M2] | did not increase Cx43 S368 phosphorylation | – |
| minimal interaction | RQPKIWFPNRRKPWKK RPRPDDLBI [Peptide M3] | did not increase Cx43 S368 phosphorylation | SPR binding kinetics with Cx43 CT (in words) ([3]; inspection of SPR curves): higher initial on rate; Change of ZO‐1 PDZ2 melt temperature (Tm) [6]: evidence of significant interaction |

More lines, now with the values behind:

| Sequence | Cx43 CT KK/QQ mutant binding to immobilized biotin-peptide (SPR response) [4] | Cx43 S368 phosphorylation versus PKCε+plus control (in words) [2] | further results |
| --- | --- | --- | --- |
| RQPKIWFPNRRKPWKK LPAARIAPR [Peptide M4] | – | – | Cross‐linking to Cx43 CT by EDC [1]: no evidence of cross‐linking |
| RQPKIWFPNRRKPWKK RPRPAALAI [Peptide M1] | minimal interaction | did not increase Cx43 S368 phosphorylation | Cx43 CT binding to immobilized biotin-peptide (SPR response) ([3]; analyte 0.5 to 15 μmol/L, reverse control peptide subtracted, mean of 3 runs): loss of Cx43 CT binding competence; Phosphorylation of Cx43 CT KK/QQ mutant substrate [5]: Neither αCT1 nor M1 prompted an increase in phosphorylation |
| RQPKIWFPNRRKPWKK RPRPDDLE [αCT1‐I] | – | significant increase in PKCε‐mediated phosphorylation of Cx43 CT | Interaction with ZO‐1 PDZ2 by EDC cross‐linking [7]: incompetent to interact with the ZO‐1 PDZ2 domain |
